# System: Coxsackievirus B6
# Test: Antiviral activity against Coxsackievirus B6 infected in african green monkey Vero cells assessed as inhibition of viral growth after 24 hrs by Reed-Muench method
# Assay type: functional, organism-based
# Settings: Enterovirus B
# Procedure, shortened: (§1)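 Vero cells were seeded and after 24 h exposed to virus for 2 h. Compounds were then added after being dissolved in DMSO and diluted in culture medium. Cell-control and virus-control wells were run alongside. Cytopathic effect was scored once the virus wells exceeded grade 4. The 50% inhibitory concentration of virus growth was calculated by the Reed–Muench method.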
row,Structure (SMILES),IC50 [µM]
1,COc1ccc(-c2nc3c(C(=O)NCCCO)cccc3[nH]2)cc1OC,12.1
2,CCC(CC)NC(=O)c1cccc2[nH]c(-c3ccc(OC)c(OC)c3)nc12,0.736
3,COc1ccc(-c2nc3c(C(=O)Nc4cnc(Cl)cn4)cccc3[nH]2)cc1OC,18.1
4,COc1ccc(-c2nc3c(C(=O)N[C@H](CO)[C@H](O)c4ccc([N+](=O)[O-])cc4)cccc3[nH]2)c(OC)c1OC,4.73
5,COc1ccc(-c2nc3c(C(=O)NCCCO)cccc3[nH]2)c(OC)c1OC,19.2
6,CCC(CC)NC(=O)c1cccc2[nH]c(-c3ccc(OC)c(OC)c3OC)nc12,18.7
7,COc1ccc(-c2nc3c(C(=O)Nc4cnc(Cl)cn4)cccc3[nH]2)c(OC)c1OC,16.9
8,COc1ccc(-c2nc3c(C(=O)Nc4nc5ccccc5[nH]4)cccc3[nH]2)c(OC)c1OC,16.7
9,NC(=O)c1ncn([C@@H]2O[C@H](CO)[C@@H](O)[C@H]2O)n1 [RIBAVIRIN],910

# System: Enterovirus A71
# Test: Antiviral activity against Human enterovirus 71 infected in african green monkey Vero cells assessed as inhibition of viral growth after 48 hrs by Reed-Muench method
# Assay type: functional, organism-based
# Settings: Enterovirus A
# Procedure, shortened: as §1
row,Structure (SMILES),IC50 [µM]
1,O=C(N[C@H](CO)[C@H](O)c1ccc([N+](=O)[O-])cc1)c1cccc2[nH]c(-c3ccccn3)nc12,4.06

# System: not listed separately
# Test: Selectivity index, ratio of TC50 for african green monkey Vero cells to IC50 for Coxsackievirus A16
# Assay type: toxicity, cell-based
# Settings: read-out: Selectivity Index
# Procedure, shortened: (§2)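 Selectivity index is calculated as TC50 in Vero cells divided by the antiviral IC50 against the named enterovirus. Both values come from the same Vero cytopathic-effect assay, with compounds dissolved in DMSO and diluted in medium.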
row,Structure (SMILES),selectivity ratio
1,COc1ccc(-c2nc3c(C(=O)NCCCO)cccc3[nH]2)cc1OC,2.1
2,CCC(CC)NC(=O)c1cccc2[nH]c(-c3ccc(OC)c(OC)c3)nc12,3
3,COc1ccc(-c2nc3c(C(=O)Nc4cnc(Cl)cn4)cccc3[nH]2)cc1OC,4.3
4,COc1ccc(-c2nc3c(C(=O)N[C@H](CO)[C@H](O)c4ccc([N+](=O)[O-])cc4)cccc3[nH]2)c(OC)c1OC,2.1
5,COc1ccc(-c2nc3c(C(=O)NCCCO)cccc3[nH]2)c(OC)c1OC,2.1
6,CCC(CC)NC(=O)c1cccc2[nH]c(-c3ccc(OC)c(OC)c3OC)nc12,1.7
7,COc1ccc(-c2nc3c(C(=O)Nc4cnc(Cl)cn4)cccc3[nH]2)c(OC)c1OC,3.9
8,COc1ccc(-c2nc3c(C(=O)Nc4nc5ccccc5[nH]4)cccc3[nH]2)c(OC)c1OC,1.7

# System: Coxsackievirus B3
# Test: Antiviral activity against Coxsackievirus B3 infected in african green monkey Vero cells assessed as inhibition of viral growth after 24 hrs by Reed-Muench method
# Assay type: functional, organism-based
# Settings: Enterovirus B
# Procedure, shortened: as §1
row,Structure (SMILES),IC50 [µM]
1,O=C(N[C@H](CO)[C@H](O)c1ccc([N+](=O)[O-])cc1)c1cccc2[nH]c(-c3ccccn3)nc12,4.06
2,COc1ccc(-c2nc3c(C(=O)NCCCO)cccc3[nH]2)cc1OC,17.2
3,CCC(CC)NC(=O)c1cccc2[nH]c(-c3ccc(OC)c(OC)c3)nc12,0.7
4,COc1ccc(-c2nc3c(C(=O)Nc4cnc(Cl)cn4)cccc3[nH]2)cc1OC,18.4
5,COc1ccc(-c2nc3c(C(=O)N[C@H](CO)[C@H](O)c4ccc([N+](=O)[O-])cc4)cccc3[nH]2)c(OC)c1OC,4.73
6,COc1ccc(-c2nc3c(C(=O)NCCCO)cccc3[nH]2)c(OC)c1OC,19.5
7,CCC(CC)NC(=O)c1cccc2[nH]c(-c3ccc(OC)c(OC)c3OC)nc12,18.7
8,COc1ccc(-c2nc3c(C(=O)Nc4cnc(Cl)cn4)cccc3[nH]2)c(OC)c1OC,17.4
9,COc1ccc(-c2nc3c(C(=O)Nc4nc5ccccc5[nH]4)cccc3[nH]2)c(OC)c1OC,16.9
10,NC(=O)c1ncn([C@@H]2O[C@H](CO)[C@@H](O)[C@H]2O)n1 [RIBAVIRIN],1690

# System: not listed separately
# Test: Selectivity index, ratio of TC50 for african green monkey Vero cells to IC50 for Coxsackievirus B3
# Assay type: toxicity, cell-based
# Settings: read-out: Selectivity Index
# Procedure, shortened: as §2
row,Structure (SMILES),selectivity ratio
1,O=C(N[C@H](CO)[C@H](O)c1ccc([N+](=O)[O-])cc1)c1cccc2[nH]c(-c3ccccn3)nc12,328
2,COc1ccc(-c2nc3c(C(=O)NCCCO)cccc3[nH]2)cc1OC,2.7
3,CCC(CC)NC(=O)c1cccc2[nH]c(-c3ccc(OC)c(OC)c3)nc12,3
4,COc1ccc(-c2nc3c(C(=O)Nc4cnc(Cl)cn4)cccc3[nH]2)cc1OC,4.3
5,COc1ccc(-c2nc3c(C(=O)N[C@H](CO)[C@H](O)c4ccc([N+](=O)[O-])cc4)cccc3[nH]2)c(OC)c1OC,2
6,COc1ccc(-c2nc3c(C(=O)NCCCO)cccc3[nH]2)c(OC)c1OC,2.1
7,CCC(CC)NC(=O)c1cccc2[nH]c(-c3ccc(OC)c(OC)c3OC)nc12,1.7
8,COc1ccc(-c2nc3c(C(=O)Nc4cnc(Cl)cn4)cccc3[nH]2)c(OC)c1OC,3.8
9,COc1ccc(-c2nc3c(C(=O)Nc4nc5ccccc5[nH]4)cccc3[nH]2)c(OC)c1OC,1.7

# System: not listed separately
# Test: Cytotoxicity against african green monkey Vero cells
# Assay type: cell-based
# Settings: chlorocebus sabaeus, Vero cells; read-out: TC50 (the source's name)
# Procedure, shortened: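 TC50 is the compound concentration killing 50% of Vero cells (inhibiting cell growth by 50%). Compounds were dissolved in DMSO and diluted in medium, then added to seeded Vero cells. Cell wells were examined when cytopathic effect in virus-infected control wells exceeded grade 4.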
row,Structure (SMILES),CC50 [µM]
1,O=C(N[C@H](CO)[C@H](O)c1ccc([N+](=O)[O-])cc1)c1cccc2[nH]c(-c3ccccn3)nc12,1330
2,COc1ccc(-c2nc3c(C(=O)NCCCO)cccc3[nH]2)cc1OC,46
3,CCC(CC)NC(=O)c1cccc2[nH]c(-c3ccc(OC)c(OC)c3)nc12,2.23
4,COc1ccc(-c2nc3c(C(=O)Nc4cnc(Cl)cn4)cccc3[nH]2)cc1OC,78.3
5,COc1ccc(-c2nc3c(C(=O)N[C@H](CO)[C@H](O)c4ccc([N+](=O)[O-])cc4)cccc3[nH]2)c(OC)c1OC,9.85
6,COc1ccc(-c2nc3c(C(=O)NCCCO)cccc3[nH]2)c(OC)c1OC,40
7,CCC(CC)NC(=O)c1cccc2[nH]c(-c3ccc(OC)c(OC)c3OC)nc12,32.3
8,COc1ccc(-c2nc3c(C(=O)Nc4cnc(Cl)cn4)cccc3[nH]2)c(OC)c1OC,65.2
9,COc1ccc(-c2nc3c(C(=O)Nc4nc5ccccc5[nH]4)cccc3[nH]2)c(OC)c1OC,29
10,NC(=O)c1ncn([C@@H]2O[C@H](CO)[C@@H](O)[C@H]2O)n1 [RIBAVIRIN],8190

# System: Coxsackievirus A16
# Test: Antiviral activity against Coxsackievirus A16 infected in african green monkey Vero cells assessed as inhibition of viral growth after 24 hrs by Reed-Muench method
# Assay type: functional, cell-based
# Settings: Enterovirus A, Vero, 24 h; read-out: IC50
# Procedure, shortened: as §1
row,Structure (SMILES),IC50 [µM]
1,COc1ccc(-c2nc3c(C(=O)NCCCO)cccc3[nH]2)cc1OC,20.9
2,CCC(CC)NC(=O)c1cccc2[nH]c(-c3ccc(OC)c(OC)c3)nc12,0.736
3,COc1ccc(-c2nc3c(C(=O)Nc4cnc(Cl)cn4)cccc3[nH]2)cc1OC,18.1
4,COc1ccc(-c2nc3c(C(=O)N[C@H](CO)[C@H](O)c4ccc([N+](=O)[O-])cc4)cccc3[nH]2)c(OC)c1OC,4.73
5,COc1ccc(-c2nc3c(C(=O)NCCCO)cccc3[nH]2)c(OC)c1OC,19.2
6,CCC(CC)NC(=O)c1cccc2[nH]c(-c3ccc(OC)c(OC)c3OC)nc12,18.7
7,COc1ccc(-c2nc3c(C(=O)Nc4cnc(Cl)cn4)cccc3[nH]2)c(OC)c1OC,16.9
8,COc1ccc(-c2nc3c(C(=O)Nc4nc5ccccc5[nH]4)cccc3[nH]2)c(OC)c1OC,16.7
9,NC(=O)c1ncn([C@@H]2O[C@H](CO)[C@@H](O)[C@H]2O)n1 [RIBAVIRIN],4090

# System: Enterovirus A71
# Test: Antiviral activity against Human enterovirus 71 infected in african green monkey Vero cells assessed as inhibition of viral growth after 24 hrs by Reed-Muench method
# Assay type: functional, organism-based
# Settings: Enterovirus A
# Procedure, shortened: as §1
row,Structure (SMILES),IC50 [µM]
1,COc1ccc(-c2nc3c(C(=O)NCCCO)cccc3[nH]2)cc1OC,20.9
2,CCC(CC)NC(=O)c1cccc2[nH]c(-c3ccc(OC)c(OC)c3)nc12,0.736
3,COc1ccc(-c2nc3c(C(=O)Nc4cnc(Cl)cn4)cccc3[nH]2)cc1OC,18.1
4,COc1ccc(-c2nc3c(C(=O)N[C@H](CO)[C@H](O)c4ccc([N+](=O)[O-])cc4)cccc3[nH]2)c(OC)c1OC,3.68
5,COc1ccc(-c2nc3c(C(=O)NCCCO)cccc3[nH]2)c(OC)c1OC,14.9
6,CCC(CC)NC(=O)c1cccc2[nH]c(-c3ccc(OC)c(OC)c3OC)nc12,18.7
7,COc1ccc(-c2nc3c(C(=O)Nc4cnc(Cl)cn4)cccc3[nH]2)c(OC)c1OC,16.9
8,COc1ccc(-c2nc3c(C(=O)Nc4nc5ccccc5[nH]4)cccc3[nH]2)c(OC)c1OC,16.7
9,NC(=O)c1ncn([C@@H]2O[C@H](CO)[C@@H](O)[C@H]2O)n1 [RIBAVIRIN],2340

# System: not listed separately
# Test: Selectivity index, ratio of TC50 for african green monkey Vero cells to IC50 for Human enterovirus 71
# Assay type: toxicity, cell-based
# Settings: read-out: Selectivity Index
# Procedure, shortened: as §2
row,Structure (SMILES),selectivity ratio
1,O=C(N[C@H](CO)[C@H](O)c1ccc([N+](=O)[O-])cc1)c1cccc2[nH]c(-c3ccccn3)nc12,328
2,COc1ccc(-c2nc3c(C(=O)NCCCO)cccc3[nH]2)cc1OC,2.7
3,CCC(CC)NC(=O)c1cccc2[nH]c(-c3ccc(OC)c(OC)c3)nc12,3
4,COc1ccc(-c2nc3c(C(=O)Nc4cnc(Cl)cn4)cccc3[nH]2)cc1OC,4.3
5,COc1ccc(-c2nc3c(C(=O)N[C@H](CO)[C@H](O)c4ccc([N+](=O)[O-])cc4)cccc3[nH]2)c(OC)c1OC,2.7
6,COc1ccc(-c2nc3c(C(=O)NCCCO)cccc3[nH]2)c(OC)c1OC,2.7
7,CCC(CC)NC(=O)c1cccc2[nH]c(-c3ccc(OC)c(OC)c3OC)nc12,1.73
8,COc1ccc(-c2nc3c(C(=O)Nc4cnc(Cl)cn4)cccc3[nH]2)c(OC)c1OC,3.9
9,COc1ccc(-c2nc3c(C(=O)Nc4nc5ccccc5[nH]4)cccc3[nH]2)c(OC)c1OC,1.7

# System: not listed separately
# Test: Selectivity index, ratio of TC50 for african green monkey Vero cells to IC50 for Coxsackievirus B6
# Assay type: toxicity, cell-based
# Settings: read-out: Selectivity Index
# Procedure, shortened: as §2
row,Structure (SMILES),selectivity ratio
1,COc1ccc(-c2nc3c(C(=O)NCCCO)cccc3[nH]2)cc1OC,3.6
2,CCC(CC)NC(=O)c1cccc2[nH]c(-c3ccc(OC)c(OC)c3)nc12,3
3,COc1ccc(-c2nc3c(C(=O)Nc4cnc(Cl)cn4)cccc3[nH]2)cc1OC,4.3
4,COc1ccc(-c2nc3c(C(=O)N[C@H](CO)[C@H](O)c4ccc([N+](=O)[O-])cc4)cccc3[nH]2)c(OC)c1OC,2.1
5,COc1ccc(-c2nc3c(C(=O)NCCCO)cccc3[nH]2)c(OC)c1OC,2.7
6,CCC(CC)NC(=O)c1cccc2[nH]c(-c3ccc(OC)c(OC)c3OC)nc12,1.7
7,COc1ccc(-c2nc3c(C(=O)Nc4cnc(Cl)cn4)cccc3[nH]2)c(OC)c1OC,3.9
8,COc1ccc(-c2nc3c(C(=O)Nc4nc5ccccc5[nH]4)cccc3[nH]2)c(OC)c1OC,1.7
